{"source": "ChEMBL document CHEMBL4602672", "about": "“Isolation, Identification, and Decomposition of Antibacterial Dialkylresorcinols from a Chinese Pseudomonas aurantiaca Strain” (2020)", "key": {"[1]": {"system": "Staphylococcus aureus", "experiment": "Antibacterial activity against Staphylococcus aureus ATCC 12600 assessed as reduction in microbial growth after 24 hrs by agar well diffusion assay", "type": "functional", "settings": "ATCC 12600, 24 h"}, "[2]": {"system": "Streptococcus mutans", "experiment": "Antibacterial activity against Streptococcus mutans ATCC 25175 assessed as reduction in microbial growth after 24 hrs by agar well diffusion assay", "type": "functional", "settings": "ATCC 25175, 24 h"}, "[3]": {"system": "Bacillus subtilis", "experiment": "Antibacterial activity against Bacillus subtilis ATCC 6633 assessed as reduction in microbial growth after 24 hrs by agar well diffusion assay", "type": "functional", "settings": "ATCC 6633, 24 h"}, "[4]": {"system": "Staphylococcus epidermidis", "experiment": "Antibacterial activity against Staphylococcus epidermidis ATCC 14990 assessed as reduction in microbial growth at 0.06 to 133 ug/ml after 24 hrs by agar well diffusion assay", "type": "functional, organism-based", "outline": "(§1)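 Modified literature MIC protocol against ATCC pathogens. Antibiotics served as positive control and sterile water with DMSO (<5%) as negative control. For the related well-diffusion work, test samples were dissolved in sterile water with DMSO (<5%). MIC given in μg/mL.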"}, "[5]": {"system": "Enterococcus hirae", "experiment": "Antibacterial activity against Enterococcus hirae ATCC 8043 assessed as reduction in microbial growth at 0.06 to 133 ug/ml after 24 hrs by agar well diffusion assay", "type": "functional, organism-based", "outline": "as §1"}, "[6]": {"system": "Staphylococcus epidermidis", "experiment": "Antibacterial activity against Staphylococcus epidermidis ATCC 14990 assessed as reduction in microbial growth after 24 hrs by agar well diffusion assay", "type": "functional", "settings": "ATCC 14990, 24 h"}, "[7]": {"system": "Enterococcus hirae", "experiment": "Antibacterial activity against Enterococcus hirae ATCC 8043 assessed as reduction in microbial growth after 24 hrs by agar well diffusion assay", "type": "functional", "settings": "ATCC 8043, 24 h"}, "[8]": {"system": "Bacillus subtilis", "experiment": "Antibacterial activity against Bacillus subtilis ATCC 6633 assessed as reduction in microbial growth at 0.06 to 133 ug/ml after 24 hrs by agar well diffusion assay", "type": "functional, organism-based", "outline": "as §1"}, "[9]": {"system": "Staphylococcus aureus", "experiment": "Antibacterial activity against Staphylococcus aureus ATCC 12600 assessed as reduction in microbial growth at 0.06 to 133 ug/ml after 24 hrs by agar well diffusion assay", "type": "functional, organism-based", "outline": "as §1"}, "[10]": {"system": "Streptococcus mutans", "experiment": "Antibacterial activity against Streptococcus mutans ATCC 25175 assessed as reduction in microbial growth at 0.06 to 133 ug/ml after 24 hrs by agar well diffusion assay", "type": "functional, organism-based"}}, "note": "Activity calls are given as the source filed them. The calls are words filed in the database; no cut-off is given here."}
{"smiles": "CCCCCCC1=C(O)C(=O)C(CCCCC)=C(C2=C(CCCCC)C(=O)C(O)=C(CCCCCC)C2=O)C1=O", "values": [{"measurement": "MIC", "setting": "[1]", "value": 133, "unit": "µg/mL"}, {"measurement": "MIC", "setting": "[2]", "value": 133, "unit": "µg/mL"}, {"measurement": "MIC", "setting": "[3]", "value": 133, "unit": "µg/mL"}, {"measurement": "Activity", "setting": "[4]", "value": "inactive"}, {"measurement": "Activity", "setting": "[5]", "value": "inactive"}]}
{"smiles": "CCCCCCCc1cc(O)c(CCCCCC)c(O)c1", "values": [{"measurement": "MIC", "setting": "[6]", "value": 8.3, "unit": "µg/mL"}, {"measurement": "MIC", "setting": "[1]", "value": 1.1, "unit": "µg/mL"}, {"measurement": "MIC", "setting": "[7]", "value": 33.4, "unit": "µg/mL"}, {"measurement": "MIC", "setting": "[2]", "value": 33.4, "unit": "µg/mL"}, {"measurement": "MIC", "setting": "[3]", "value": 66.7, "unit": "µg/mL"}]}
{"smiles": "CC1(C)S[C@@H]2[C@H](NC(=O)Cc3ccccc3)C(=O)N2[C@H]1C(=O)O", "note": "[PENICILLIN G]", "values": [{"measurement": "MIC", "setting": "[6]", "value": 0.52, "unit": "µg/mL"}, {"measurement": "MIC", "setting": "[1]", "value": 0.26, "unit": "µg/mL"}, {"measurement": "MIC", "setting": "[2]", "value": 1.1, "unit": "µg/mL"}]}
{"smiles": "CC1(C)S[C@@H]2[C@H](NC(=O)[C@H](N)c3ccccc3)C(=O)N2[C@H]1C(=O)O", "note": "[AMPICILLIN]", "values": [{"measurement": "MIC", "setting": "[7]", "value": 1.1, "unit": "µg/mL"}]}
{"smiles": "CN[C@H](CC(C)C)C(=O)N[C@H]1C(=O)N[C@@H](CC(N)=O)C(=O)N[C@H]2C(=O)N[C@H]3C(=O)N[C@H](C(=O)N[C@H](C(=O)O)c4cc(O)cc(O)c4-c4cc3ccc4O)[C@H](O)c3ccc(c(Cl)c3)Oc3cc2cc(c3O[C@@H]2O[C@H](CO)[C@@H](O)[C@H](O)[C@H]2O[C@H]2C[C@](C)(N)[C@H](O)[C@H](C)O2)Oc2ccc(cc2Cl)[C@H]1O", "note": "[VANCOMYCIN]", "values": [{"measurement": "MIC", "setting": "[3]", "value": 1.1, "unit": "µg/mL"}]}
{"smiles": "CCCCCCCC1=CC(=O)C(CCCCCC)=C(O)C1=O", "values": [{"measurement": "MIC", "setting": "[1]", "value": 133, "unit": "µg/mL"}, {"measurement": "MIC", "setting": "[2]", "value": 133, "unit": "µg/mL"}, {"measurement": "Activity", "setting": "[4]", "value": "inactive"}, {"measurement": "Activity", "setting": "[5]", "value": "inactive"}, {"measurement": "Activity", "setting": "[8]", "value": "inactive"}]}
{"smiles": "Oc1ccc2nc3ccccc3nc2c1", "values": [{"measurement": "MIC", "setting": "[6]", "value": 33.4, "unit": "µg/mL"}, {"measurement": "Activity", "setting": "[9]", "value": "inactive"}, {"measurement": "Activity", "setting": "[5]", "value": "inactive"}, {"measurement": "Activity", "setting": "[10]", "value": "inactive"}, {"measurement": "Activity", "setting": "[8]", "value": "inactive"}]}
{"smiles": "CCCCCCC(=O)C1(O)C=C(CCCCC)C(=O)O1", "note": "(stereo not given)", "values": [{"measurement": "MIC", "setting": "[6]", "value": 66.7, "unit": "µg/mL"}, {"measurement": "MIC", "setting": "[1]", "value": 33.4, "unit": "µg/mL"}, {"measurement": "MIC", "setting": "[7]", "value": 133, "unit": "µg/mL"}, {"measurement": "MIC", "setting": "[2]", "value": 133, "unit": "µg/mL"}, {"measurement": "MIC", "setting": "[3]", "value": 66.7, "unit": "µg/mL"}]}
{"smiles": "CCCCCCC1=C(O)C(=O)C(CCCCC)=CC1=O", "values": [{"measurement": "MIC", "setting": "[7]", "value": 133, "unit": "µg/mL"}, {"measurement": "MIC", "setting": "[2]", "value": 66.7, "unit": "µg/mL"}, {"measurement": "MIC", "setting": "[3]", "value": 33.4, "unit": "µg/mL"}, {"measurement": "Activity", "setting": "[9]", "value": "inactive"}, {"measurement": "Activity", "setting": "[4]", "value": "inactive"}, {"measurement": "Activity", "setting": "[8]", "value": "inactive"}]}
{"smiles": "CCCCCCC1=C(O)C(=O)C(CCCCC)=C(c2c(CCCCC)cc(O)c(CCCCCC)c2O)C1=O", "values": [{"measurement": "MIC", "setting": "[2]", "value": 133, "unit": "µg/mL"}, {"measurement": "Activity", "setting": "[9]", "value": "inactive"}, {"measurement": "Activity", "setting": "[4]", "value": "inactive"}, {"measurement": "Activity", "setting": "[5]", "value": "inactive"}]}
{"smiles": "CCCCCCc1c(O)cc(CCCCC)cc1O", "note": "[RESORSTATIN]", "values": [{"measurement": "MIC", "setting": "[6]", "value": 4.2, "unit": "µg/mL"}, {"measurement": "MIC", "setting": "[1]", "value": 4.2, "unit": "µg/mL"}, {"measurement": "MIC", "setting": "[7]", "value": 4.2, "unit": "µg/mL"}, {"measurement": "MIC", "setting": "[2]", "value": 4.2, "unit": "µg/mL"}, {"measurement": "MIC", "setting": "[3]", "value": 8.4, "unit": "µg/mL"}]}
{"smiles": "CCCCCCCC1=CC(O)(C(=O)CCCCCC)OC1=O", "note": "(stereo not given)", "values": [{"measurement": "MIC", "setting": "[6]", "value": 33.4, "unit": "µg/mL"}, {"measurement": "MIC", "setting": "[1]", "value": 16.7, "unit": "µg/mL"}, {"measurement": "MIC", "setting": "[7]", "value": 66.7, "unit": "µg/mL"}, {"measurement": "MIC", "setting": "[2]", "value": 133, "unit": "µg/mL"}, {"measurement": "MIC", "setting": "[3]", "value": 33.4, "unit": "µg/mL"}]}
